Measured values reported in ChEMBL document CHEMBL1152495, “Synthesis and antimicrobial studies of novel methylene bridged benzisoxazolyl imidazo[2,1-b][1,3,4]thiadiazole derivatives” (2009).
≈ marks a conversion by molar mass, not a printed value.

Assays:
Type in all cases: functional
[1] = tested on: Staphylococcus aureus; assay: Antibacterial activity against Staphylococcus aureus ATCC 25923 at 100 ug/ml after 24 hrs by agar well diffusion method; settings: ATCC 25923, 24 h, read-out: IZ
How it was run: (§1)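 Agar well diffusion on Mueller Hinton agar (20 mL per dish), seeded homogeneously with liquid bacterial culture by spread plating. Samples loaded directly into wells, dimethylformamide as solvent control, ampicillin as reference drug. Plates incubated at 37 °C for 24 h. All determinations done in triplicate.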

[2] = tested on: Bacillus subtilis; assay: Antibacterial activity against Bacillus subtilis ATCC 6633 at 100 ug/ml after 24 hrs by agar well diffusion method; settings: ATCC 6633, 24 h, read-out: IZ; how it was run: as §1
[3] = tested on: Escherichia coli; assay: Antibacterial activity against Escherichia coli ATCC 35218 at 100 ug/ml after 24 hrs by agar well diffusion method; settings: ATCC 35218, 24 h, read-out: IZ; how it was run: as §1
[4] = tested on: Pseudomonas aeruginosa; assay: Antibacterial activity against Pseudomonas aeruginosa ATCC 10145 at 100 ug/ml after 24 hrs by agar well diffusion method; settings: ATCC 10145, 24 h, read-out: IZ; how it was run: as §1
[5] = tested on: Candida albicans; assay: Antifungal activity against Candida albicans at 100 ug/ml after 72 hrs by agar well diffusion method; settings: read-out: IZ
How it was run: (§2)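 Fungi grown on Potato Dextrose Agar (20 mL per dish), seeded homogeneously with liquid culture by spread plating. Samples loaded directly into agar wells, with dimethylformamide as solvent control and clotrimazole as reference drug. Plates incubated at 25 °C for 72 h, triplicate determinations.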

[6] = tested on: Aspergillus fumigatus; assay: Antifungal activity against Aspergillus fumigatus at 100 ug/ml after 72 hrs by agar well diffusion method; settings: read-out: IZ; how it was run: as §2
[7] = tested on: Staphylococcus aureus; assay: Antibacterial activity against Staphylococcus aureus ATCC 25923 after 24 hrs by agar well diffusion method; settings: ATCC 25923, 24 h; how it was run: as §1
[8] = tested on: Bacillus subtilis; assay: Antibacterial activity against Bacillus subtilis ATCC 6633 after 24 hrs by agar well diffusion method; settings: ATCC 6633, 24 h; how it was run: as §1
[9] = tested on: Escherichia coli; assay: Antibacterial activity against Escherichia coli ATCC 35218 after 24 hrs by agar well diffusion method; settings: ATCC 35218, 24 h; how it was run: as §1
[10] = tested on: Pseudomonas aeruginosa; assay: Antibacterial activity against Pseudomonas aeruginosa ATCC 10145 after 24 hrs by agar well diffusion method; settings: ATCC 10145, 24 h; how it was run: as §1
[11] = tested on: Candida albicans; assay: Antifungal activity against Candida albicans after 72 hrs by agar well diffusion method; how it was run: as §2
[12] = tested on: Aspergillus fumigatus; assay: Antifungal activity against Aspergillus fumigatus after 72 hrs by agar well diffusion method; how it was run: as §2

| Structure (SMILES) | zone of inhibition at 100 µg/mL [1] [mm] | zone of inhibition at 100 µg/mL [2] [mm] | zone of inhibition at 100 µg/mL [3] [mm] | zone of inhibition at 100 µg/mL [4] [mm] | zone of inhibition at 100 µg/mL [5] [mm] | zone of inhibition at 100 µg/mL [6] [mm] | MIC [7] [µg/mL] | MIC [8] [µg/mL] | MIC [9] [µg/mL] | MIC [10] [µg/mL] | MIC [11] [µg/mL] | MIC [12] [µg/mL] |
| --- | --- | --- | --- | --- | --- | --- | --- | --- | --- | --- | --- | --- |
| N#CSc1c(-c2ccc(Cl)cc2)nc2sc(Cc3noc4ccccc34)nn12 | 18 | 17 | 16 | 19 | 15 | 11 | 1 (≈ 2.36 µM) | 1 (≈ 2.36 µM) | 2 (≈ 4.72 µM) | 1.5 (≈ 3.54 µM) | 3 (≈ 7.08 µM) | 4 (≈ 9.44 µM) |
| N#CSc1c(-c2ccc([N+](=O)[O-])cc2)nc2sc(Cc3noc4ccccc34)nn12 | 9 | 8 | 7 | 10 | 11 | 9 | 2 (≈ 4.6 µM) | 2.5 (≈ 5.75 µM) | 4 (≈ 9.21 µM) | 3 (≈ 6.91 µM) | 3.5 (≈ 8.06 µM) | 3.5 (≈ 8.06 µM) |
| COc1ccc(-c2nc3sc(Cc4noc5ccccc45)nn3c2SC#N)cc1 | 9 | 15 | 13 | 19 | 20 | 16 | 2 (≈ 4.77 µM) | 1 (≈ 2.38 µM) | 3 (≈ 7.15 µM) | 1.5 (≈ 3.58 µM) | 2.5 (≈ 5.96 µM) | 2.5 (≈ 5.96 µM) |
| N#CSc1c(-c2ccccc2)nc2sc(Cc3noc4ccccc34)nn12 | 16 | 14 | 12 | 17 | 12 | 15 | 1.5 (≈ 3.85 µM) | 1.5 (≈ 3.85 µM) | 3 (≈ 7.7 µM) | 2 (≈ 5.14 µM) | 3.5 (≈ 8.99 µM) | 2.5 (≈ 6.42 µM) |
| N#CSc1c(-c2ccc(Br)cc2)nc2sc(Cc3noc4ccccc34)nn12 | 12 | 14 | 15 | 18 | 14 | 12 | 1.5 (≈ 3.2 µM) | 2 (≈ 4.27 µM) | 2 (≈ 4.27 µM) | 2 (≈ 4.27 µM) | 3 (≈ 6.41 µM) | 4 (≈ 8.54 µM) |
| N#CSc1c(-c2cc3ccccc3oc2=O)nc2sc(Cc3noc4ccccc34)nn12 | 14 | 15 | 14 | 16 | 12 | 19 | 1.5 (≈ 3.28 µM) | 1 (≈ 2.19 µM) | 3.5 (≈ 7.65 µM) | 2 (≈ 4.37 µM) | 3.5 (≈ 7.65 µM) | 2 (≈ 4.37 µM) |
